From ChEMBL document CHEMBL3124882, “Semi-synthesis of acylated triterpenes from olive-oil industry wastes for the development of anticancer and anti-HIV agents” (Eur J Med Chem, 2014)
Active and inactive are the calls of the source. The calls are words filed in the database; no cut-off is given here.

Key:
B16-F10 [1] = test: Induction of apoptosis in mouse B16F10 cells assessed as total apoptotic cells at 2 X IC50 after 72 hrs by annexin V-FITC/propidium iodide staining-based FACS analysis (reference value: 13.7 +/- 2.7%); assay type: functional
B16-F10 [2] = test: Induction of apoptosis in mouse B16F10 cells assessed as late apoptotic cells at 2 X IC50 after 72 hrs by annexin V-FITC/propidium iodide staining-based FACS analysis (reference value: 9.8 +/- 2.2%); assay type: functional
B16-F10 [3] = test: Induction of ROS generation in mouse B16F10 cells at IC50 to 2 X IC50 after 72 hrs by rhodamine123/propidium iodide staining-based FACS analysis; assay type: functional, cell-based
In short: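 B16F10 cells, 11·10^4 per well, treated 72 h at IC50 or 2×IC50, then given fresh medium with dihydrorhodamine 123 at a final 5 µg/mL for 30 min. Cells washed, resuspended in PBS and read by flow cytometry for Rh123 and PI fluorescence (excitation 500 nm, emission 536 nm). Rh123+ cells scored ROS-positive regardless of PI. Three experiments in duplicate, mean ± S.E.M.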

B16-F10 [4] = test: Induction of apoptosis in mouse B16F10 cells assessed as normal cells at IC50 after 72 hrs by annexin V-FITC/propidium iodide staining-based FACS analysis (reference value: 77.9 +/- 1.5%); assay type: functional
B16-F10 [5] = test: Cytotoxicity against mouse B16F10 cells after 72 hrs by MTT assay; assay type: functional, cell-based; settings: B16-F10, 72 h
In short: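 B16F10 cells (DMEM, 2 mM glutamine, 10% heat-inactivated FCS, penicillin/streptomycin; subconfluent) seeded at 11·10^3 per well and exposed to 0–80 µg/mL for 72 h. Compounds were diluted from a 10 mg/mL stock in 50% DMSO/PBS. MTT 0.5 mg/mL for 2 h, formazan dissolved in DMSO, absorbance at 550 nm. Viability is relative to untreated controls; IC50 from four assays of six replicates, mean ± S.E.M.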

B16-F10 [6] = test: Induction of apoptosis in mouse B16F10 cells assessed as early apoptotic cells at IC50 after 72 hrs by annexin V-FITC/propidium iodide staining-based FACS analysis (reference value: 3.9 +/- 0.4%); assay type: functional
B16-F10 [7] = test: Induction of apoptosis in mouse B16F10 cells assessed as normal cells at 2 X IC50 after 72 hrs by annexin V-FITC/propidium iodide staining-based FACS analysis (reference value: 77.9 +/- 1.5%); assay type: functional
B16-F10 [8] = test: Induction of apoptosis in mouse B16F10 cells assessed as late apoptotic cells at IC50 after 72 hrs by annexin V-FITC/propidium iodide staining-based FACS analysis (reference value: 9.8 +/- 2.2%); assay type: functional
B16-F10 [9] = test: Induction of apoptosis in mouse B16F10 cells assessed as total apoptotic cells at IC50 after 72 hrs by annexin V-FITC/propidium iodide staining-based FACS analysis (reference value: 13.7 +/- 2.7%); assay type: functional
B16-F10 [10] = test: Induction of apoptosis in mouse B16F10 cells assessed as necrotic cells at 2 X IC50 after 72 hrs by annexin V-FITC/propidium iodide staining-based FACS analysis (reference value: 4.0 +/- 0.6%); assay type: functional
B16-F10 [11] = test: Induction of apoptosis in mouse B16F10 cells assessed as early apoptotic cells at 2 X IC50 after 72 hrs by annexin V-FITC/propidium iodide staining-based FACS analysis (reference value: 3.9 +/- 0.4%); assay type: functional
B16-F10 [12] = test: Induction of apoptosis in mouse B16F10 cells assessed as necrotic cells at IC50 after 72 hrs by annexin V-FITC/propidium iodide staining-based FACS analysis (reference value: 4.0 +/- 0.6%); assay type: functional
Protease = Protease (Human immunodeficiency virus 1, UniProt Q9YQ12); test: Inhibition of HIV1 recombinant protease expressed in Escherichia coli using Abz-Ala-Arg-Val-Nle-Tyr(NO2)-Glu-Ala-Nle-NH2 as substrate by FRET assay
Sequence of Protease (Q9YQ12 whole entry): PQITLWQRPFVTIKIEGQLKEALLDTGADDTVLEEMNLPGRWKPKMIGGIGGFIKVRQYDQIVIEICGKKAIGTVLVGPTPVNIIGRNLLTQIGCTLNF

Row | SMILES | Activity (B16-F10 [1]) [%] | Activity (B16-F10 [2]) [%] | Activity (B16-F10 [3]) | Activity (B16-F10 [4]) [%] | IC50 (B16-F10 [5]) [µM] | Activity (B16-F10 [6]) [%] | Activity (B16-F10 [7]) [%] | Activity (B16-F10 [8]) [%] | Activity (B16-F10 [9]) [%] | Activity (B16-F10 [10]) [%] | Activity (B16-F10 [11]) [%] | Activity (B16-F10 [12]) [%] | IC50 (Protease) [µM]
1 | CCC(=O)O[C@H]1CC[C@]2(C)[C@H]3CC=C4[C@@H]5CC(C)(C)CC[C@]5(C(=O)O)CC[C@@]4(C)[C@]3(C)CC[C@H]2C1(C)C | 60.8 | 16.5 | Active | 24.3 | 161 | 47 | 37.2 | 27.4 | 74.4 | 2 | 44.3 | 1.3 | –
2 | CC1(C)CC[C@]2(C(=O)OCc3ccccc3)CC[C@]3(C)C(=CC[C@@H]4[C@@]5(C)CC[C@H](OC(=O)CCC(=O)O)C(C)(C)[C@@H]5CC[C@]43C)[C@@H]2C1 | 91.6 | 17.6 | inactive | 16.9 | 23.2 | 16.6 | 7.7 | 55.5 | 72.1 | 0.7 | 74 | 11.1 | –
3 | CC(=O)O[C@H]1CC[C@]2(C)[C@H]3CC=C4[C@@H]5CC(C)(C)CC[C@]5(C(=O)O)CC[C@@]4(C)[C@]3(C)CC[C@H]2C1(C)C [ACETYL OLEANOLIC ACID] | 48 | 33.4 | Active | 39.5 | 64.7 | 14.4 | 46.3 | 40.3 | 54.7 | 5.7 | 14.6 | 5.8 | 3.4
4 | CC1(C)CC[C@]2(C(=O)OCc3ccccc3)CC[C@]3(C)C(=CC[C@@H]4[C@@]5(C)CC[C@H](OC(=O)CCCC(=O)O)C(C)(C)[C@@H]5CC[C@]43C)[C@@H]2C1 | 90.4 | 24.6 | inactive | 25.8 | 29.9 | 20.6 | 8.1 | 37.9 | 58.4 | 1.6 | 65.8 | 15.9 | –
5 | CC(=O)O[C@@H]1C[C@]2(C)[C@H]3CC=C4[C@@H]5CC(C)(C)CC[C@]5(C(=O)OCc5ccccc5)CC[C@@]4(C)[C@]3(C)CC[C@H]2C(C)(C)[C@H]1O | 98.4 | 27.1 | Active | 12.9 | 39.6 | 66 | 1.1 | 20 | 86 | 0.6 | 71.3 | 1.2 | –
6 | CC1(C)CC[C@]2(C(=O)OCc3ccccc3)CC[C@]3(C)C(=CC[C@@H]4[C@@]5(C)C[C@@H](OC(=O)CCCC(=O)O)[C@H](O)C(C)(C)[C@@H]5CC[C@]43C)[C@@H]2C1 | 78.9 | 19.8 | Active | 73.3 | 63.2 | 10.6 | 20.2 | 14.6 | 25.2 | 0.9 | 59.1 | 1.6 | –
7 | CC(C)(CC(=O)O)CC(=O)O[C@@H]1C[C@]2(C)[C@H]3CC=C4[C@@H]5CC(C)(C)CC[C@]5(C(=O)OCc5ccccc5)CC[C@@]4(C)[C@]3(C)CC[C@H]2C(C)(C)[C@H]1O | 92.2 | 65.3 | Active | 35.4 | 28.3 | 16.5 | 2.2 | 46.3 | 62.8 | 5.6 | 26.9 | 1.8 | –
8 | CC(=O)O[C@@H]1C[C@]2(C)[C@H]3CC=C4[C@@H]5CC(C)(C)CC[C@]5(C(=O)O)CC[C@@]4(C)[C@]3(C)CC[C@H]2C(C)(C)[C@H]1OC(C)=O | 88.9 | 59.3 | Active | 31.4 | 44.1 | 8.7 | 9.7 | 52.9 | 61.6 | 1.5 | 29.6 | 7.1 | –
9 | CC(C)(CC(=O)O)CC(=O)O[C@H]1CC[C@]2(C)[C@H]3CC=C4[C@@H]5CC(C)(C)CC[C@]5(C(=O)OCc5ccccc5)CC[C@@]4(C)[C@]3(C)CC[C@H]2C1(C)C | 88.8 | 36.1 | Active | 8.3 | 14.2 | 44 | 4.9 | 42.6 | 86.5 | 6.4 | 52.8 | 5.3 | –
10 | CCCC(=O)O[C@@H]1C[C@]2(C)[C@H]3CC=C4[C@@H]5CC(C)(C)CC[C@]5(C(=O)O)CC[C@@]4(C)[C@]3(C)CC[C@H]2C(C)(C)[C@H]1O | 83 | 30 | Active | 21 | 107 | 55.6 | 10.2 | 22.1 | 77.7 | 6.8 | 53 | 1.2 | –
11 | CC1(C)CC[C@]2(C(=O)O)CC[C@]3(C)C(=CC[C@@H]4[C@@]5(C)CC[C@H](OC(=O)c6ccccc6)C(C)(C)[C@@H]5CC[C@]43C)[C@@H]2C1 | 60 | 50.5 | Active | 44.6 | 162 | 14 | 31.6 | 37.6 | 51.6 | 8.5 | 9.5 | 3.8 | –
